# From PubChem
# Most compounds without a hit are left out; they make up all but 10% or so of the library.
# PMI act satM6P: activators of human phosphomannose isomerase at near-saturating mannose 6-phosphate | 0.34% of 190,000 active | AID 1216 | P34949 | coupled PMI enzyme assay, resazurin fluorescence, 20 min; hits give high values; 1 = untreated enzyme, 0 = substrate-free blank | activation factor at 20 µM;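 active = activation factor of 2 or more at 20 µM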
# Target sequence (P34949 whole entry, looked up): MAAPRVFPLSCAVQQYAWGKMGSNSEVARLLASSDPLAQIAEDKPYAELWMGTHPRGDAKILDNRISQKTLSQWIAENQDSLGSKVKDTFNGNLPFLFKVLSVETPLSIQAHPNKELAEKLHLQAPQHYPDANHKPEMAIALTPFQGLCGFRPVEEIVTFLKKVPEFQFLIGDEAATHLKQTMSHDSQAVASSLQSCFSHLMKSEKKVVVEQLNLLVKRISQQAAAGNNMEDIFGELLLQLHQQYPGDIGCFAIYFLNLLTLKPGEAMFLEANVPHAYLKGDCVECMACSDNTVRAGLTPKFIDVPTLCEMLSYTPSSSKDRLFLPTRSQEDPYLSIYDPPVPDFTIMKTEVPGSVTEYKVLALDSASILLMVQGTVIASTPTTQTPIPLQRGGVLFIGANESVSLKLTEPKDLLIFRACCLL
#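 test system = human PMI in coupled enzyme assay | medium = HEPES-buffered pH 7.4 with magnesium and detergent | also added = 1.0 mM mannose-6-phosphate substrate with 0.22 mM NADP+ | compound = 20 µM single dose | times = 20 min incubation at room temperature | measured by = resorufin fluorescence (Ex 544/Em 590 nm) from resazurin via diaphorase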
# Diaphorase act: activates diaphorase or chemically reduces, flagging diaphorase assay artifacts; activation factor at 20 µM; Diaphorase/resazurin coupled assay, resorufin fluorescence, 16 min; hits give high values; 1 = vehicle wells, 0 = NADH-free wells; 0.005% of 190,000 active;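 active = diaphorase activity raised at least twofold by the compound at 20 µM; inactive = activation factor below 2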
#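 Assay system: Purified diaphorase enzyme from Clostridium kluyveri | Amount: Enzyme 0.07 U/mL final | Dosing: Compound 20 µM once, DMSO 1% | Timing: 16 min reaction at room temperature | Detection: Fluorescence, excitation 544 nm and emission 590 nm | Evaluation: Higher resorufin formation from activation or reduction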
# PMI activator: phosphomannose isomerase (human) activation | P34949 | purified human PMI, coupled resazurin fluorescence, 20 min; hits give high values; 1 = vehicle control, 0 substrate-free wells | activation factor at 20 µM | 0.005% of 190,000 active | AID 1214;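 active = activation factor of 2 or more at 20 µM, relative to plate controls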
# Lmaj promast: reduces viability of Leishmania major promastigotes; inhibition, % at 10 µM; 9% of 200,000 active; AID 1063; resazurin fluorescence viability; in the data active = inhibition above about 50%;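 also: promastigotes grown with compound for 44 hours at 28 °C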
# WT yeast gro inh: growth inhibition of WT yeast, mitochondrial fusion screen | mitochondrial fusion phenotypic screen, WT strain | inhibition, % at 10 µM | 2.1% of 190,000 active; in the data active = inhibition above about 58%; tested in S. cerevisiae
# * = called active by the depositor; . = not tested or not shown.
SMILES,PMI act satM6P,Diaphorase act,PMI activator,Lmaj promast,WT yeast gro inh
CCC1(c2ccc(Cl)cc2)NC(=O)N(Cc2ccc(C(=O)OC)cc2)C1=O (stereo not given),1,0.9,1,23,24
O=C(NNC(=O)c1ccc(SCC2CCCO2)c([N+](=O)[O-])c1)c1ccc(F)cc1 (stereo not given),1,0.8,1,-8,-38
O=C1N=C2N(CCN3CCCCC3)c3ccccc3N2/C1=C\c1ccc([N+](=O)[O-])o1,.,.,.,100*,3
c1ccc(SCCOCCN2CCc3ccccc3C2)cc1,1,0.9,1.1,90*,12
COC(=O)C1=C(N)OC2=C(C(=O)CC(C)(C)C2)C1c1cccnc1 (stereo not given),1,0.9,1,50*,2
CCC(C)(C)C1CCc2nc3ccccc3c(C(=O)OC(C)C(=O)Nc3c(C)n(C)n(-c4ccccc4)c3=O)c2C1 (stereo not given),0.8,0.7,0.7,84*,21
COc1ccc(NC(=S)Nc2ccc(N)c([N+](=O)[O-])c2)cc1,0.9,0.8,0.9,100*,12
Cc1ccc(C)c(NC(=S)NC2CC3CCC(C2)N3Cc2ccco2)c1 (stereo not given),0.9,0.8,0.9,42,5
OCCC1CN(Cc2ccon2)CCN1CCc1ccccc1 (stereo not given),0.9,0.9,0.9,-3,-7
CC1=C(C(=O)Nc2ccccc2)C(c2cccc([N+](=O)[O-])c2)Nc2nc3ccccc3n21 (stereo not given),1,0.9,0.9,98*,-12
Cc1ccc(S(=O)(=O)Nc2ccc(C(OC(=O)c3ccccc3[N+](=O)[O-])(C(F)(F)F)C(F)(F)F)cc2)cc1,0.9,0.8,0.9,100*,86*
CCN(C(=O)COC(=O)c1cc(-c2ccc3cc(OC)ccc3c2)nc2ccccc12)C1CCS(=O)(=O)C1 (stereo not given),1,0.9,0.9,98*,22
O=C(NC(NC(=S)Nc1ccccc1)C(Cl)(Cl)Cl)c1cccc(Cl)c1 (stereo not given),1,0.8,0.9,75*,-11
CC(C)(C)c1ccccc1OCCCCCn1ccnc1,0.9,0.9,0.9,95*,64
CCOc1ccccc1NC(=O)CCN(c1ccc(C)cc1)S(=O)(=O)c1ccccc1,0.9,0.8,0.8,81*,8
COc1ccccc1/C=C/C=N/N1CCN(Cc2ccc(Cl)cc2)CC1,0.8,0.8,0.9,85*,42
COc1ccc(S(=O)(=O)N(C(=O)c2ccco2)c2cc3sc(=O)oc3c3ccccc23)cc1,1.1,0.8,1.2,99*,0
COC(=O)/C=C1\C(=O)N(c2nc3ccccc3s2)C(=S)N1c1ccc(F)cc1,1.1,1,1.1,40,21
CC(=O)Nc1ccc(Nc2ccc(S(=O)(=O)C(F)(F)F)cc2[N+](=O)[O-])cc1,0.9,0.9,0.8,56*,53
CCN1C(=O)S/C(=C/c2c(OCc3ccc(C(=O)O)cc3)ccc3ccccc23)C1=O,0.9,0.9,0.9,2,73*
CC1CN(C(=S)NC(=O)C2CCCCC2)CC(C)O1 (stereo not given),1,0.9,1,37,-6
Cc1sc2nc[nH]c(=S)c2c1-c1ccccc1,1.1,0.2,1,9,39
COC(=O)Cn1c(C(=O)N2CCCC2)cc2c1C[C@H]1CN(C(=O)c3ccccc3)[C@@](Cc3ccc(F)cc3)(C(=O)OC)[C@@H]21,1,1,1.1,15,12
CC1=NN(c2ccccc2)C(=O)/C1=C\c1ccc(Br)s1,0.8,1,0.9,54*,11
COc1ccc(C(=O)NC(=S)Nc2ccc(N3CCOCC3)c(Cl)c2)cc1[N+](=O)[O-],0.9,0.8,0.7,100*,43
SMILES,PMI act satM6P,Diaphorase act,PMI activator,Lmaj promast,WT yeast gro inh
CCC(C)(C)C1CCC(=NNC(=S)Nc2cccnc2)CC1 (stereo not given),1.9,0.8,1.4,0,-5
O=S(=O)(c1ccccc1)c1nc(Nc2cccc(O)c2)sc1Cl,0.9,0.8,1,3,-3
N#Cc1cc(C(=O)c2cc(Cl)ccc2O)cn(-c2ccccc2)c1=O,1,0.9,1,3,20
O=C(c1ccc(Cn2c(=S)[nH]c3ccccc3c2=O)cc1)N1CCN(c2ccccn2)CC1,0.8,0.7,0.9,100*,9
CCOc1ccc(C(=O)NC(=S)Nc2ccc(N3CCC(C)CC3)cc2)cc1[N+](=O)[O-],0.9,0.9,0.9,87*,13
COC(=O)c1ccc(/C=N/NC(=O)C(=O)NCc2ccccc2)cc1,1,1,1,-10,-3
COC(=O)C1=C(C)N(c2ccc(C)c(C)c2)/C(=C/c2ccco2)C1=O,1.1,0.9,1.2,61*,7
CCOC(=O)CCNCc1ccc(F)cc1,1.1,1,1.2,-4,-4
Cc1cccc(-c2cc3nc4c(c(N5CCOCC5)n3n2)CCCC4)c1,0.8,0.8,0.8,57*,69*
COc1ccc(CNC(=S)NCc2ccc(OC)cc2)cc1,1,0.9,1,6,4
O=C(NC(=S)NNC(=O)c1cc2ccccc2cc1O)c1ccco1,1.2,0.6,1.1,76*,16
Cc1ccc2cc(/C=C(\C#N)C(N)=O)c(N3CCCCC3)nc2c1,1.1,0.9,1.1,42,-11
Cc1cc2nc(SCC(=O)N(C)C)c3c(c2cc1C)CCCC3,1,0.8,1,93*,1
COc1ccc(-n2nnc3c(=O)n(CC(=O)N4CCCc5ccccc54)cnc32)cc1,0.9,1,0.9,43,18
COc1ccc(NC(=S)N(CCCN2CCOCC2)Cc2cn(C)c3ccccc23)cc1,0.9,0.8,0.8,14,-7
CC(C)c1ccc(-c2noc(C3CCCN(C(=O)c4ccc(F)cc4F)C3)n2)cc1 (stereo not given),0.9,0.9,0.9,-3,72*
CCN1C(=O)C(CC(=O)Nc2ccc(OC)cc2)N(CCCN2CCN(c3ccc(F)cc3)CC2)C1=S (stereo not given),0.9,0.8,0.9,73*,24
COc1cccc(/C=C2\N=C(C3CCCCC3)OC2=O)c1OC,1.1,1,1.1,1,-10
COc1ccc(C(O)C(CN2CCOCC2)c2ccccc2)cc1F (stereo not given),1,1.1,1,86*,26
O=C(Nc1ccc2c(c1)OCO2)C1CCN(C(=O)CSc2ncnc3ccccc23)CC1,0.8,0.8,0.9,79*,.
O=C(N/N=C/c1sc(N2CCOCC2)nc1-c1ccccc1)c1ccccc1O,1.2,1,1.1,44,-12
Brc1ccc(CNc2cc3c(cc2Br)OCCO3)cc1,0.9,1,1.1,-3,54
COc1ccc(C)cc1NC(=O)c1ccccc1NS(=O)(=O)c1ccc(Cl)s1,0.8,0.7,0.9,8,84*
COc1cc(/C=N/N=C(N)N)ccc1OCc1ccccc1Cl,1.1,1,1,101*,21
COc1ccc(Nc2ccc(N3C(=O)CCCC3=O)cc2[N+](=O)[O-])cc1OC,0.8,0.9,1,88*,-1
COc1ccc(-c2nn(-c3ccccc3)cc2C(=O)OCC(=O)c2ccc(C)c([N+](=O)[O-])c2)cc1,1,0.8,0.8,46,8
